Laboratory results as given in ChEMBL document CHEMBL1671806, “New imidazolidinedione derivatives as antimalarial agents” (Bioorg Med Chem, 2011).
Values after ≈ are worked out from the molar mass of the structure shown. Active and inactive are the calls of the source. The rule behind the calls is not given here.

How the values were obtained:
[1] = system: Plasmodium falciparum; assay: Antimicrobial activity against Plasmodium falciparum D6 by microdilution method; type: functional, organism-based
[2] = system: Plasmodium falciparum; assay: Antimicrobial activity against Plasmodium falciparum TM91C235 by microdilution method; type: functional, organism-based
[3] = system: Plasmodium falciparum; assay: Antimicrobial activity against Plasmodium falciparum W2 by microdilution method; type: functional, organism-based
[4] = system: Plasmodium berghei; assay: Antiplasmodial activity against Plasmodium berghei sporozoites infected in orally dosed mouse administered for three consecutive days one day before infection; type: functional; conditions: po, 24 h, read-out: MED
In short: (§1)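 Mice were inoculated with P. berghei sporozoites. For oral dosing, compounds were ground and suspended in hydroxyethylcellulose plus Tween 80; for sc dosing, they were suspended in peanut oil. Doses were given once daily on three consecutive days: the day before, 4 h before, and the day after inoculation. Several dose levels were used, up to 320 mg/kg/day. Cure was scored.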

[5] = Toxicity in Plasmodium berghei sporozoites infected orally dosed mouse administered for three consecutive days one day before infection; type: organism-based; conditions: in vivo, po
In short: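 Mice received P. berghei sporozoites. Each compound was ground and suspended in hydroxyethylcellulose plus Tween 80, then given orally at several dose levels up to 320 mg/kg/day. Dosing was once daily for three consecutive days: the day before, 4 h before, and the day after sporozoite inoculation.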

[6] = organism: Mus musculus; assay: Metabolic stability in mouse liver microsome by LC-MS/MS method; conditions: liver microsomes
[7] = organism: Homo sapiens; assay: Metabolic stability in human liver microsome by LC-MS/MS method; conditions: liver microsomes
[8] = system: Plasmodium cynomolgi; assay: Antiplasmodial activity against Plasmodium cynomolgi sporozoites infected in Rhesus monkey assessed as duration for detection of parasites in blood at 0.316 mg/kg/day, po administered for three consecutive days before infection (reference value: 8 days); type: functional
[9] = system: Plasmodium cynomolgi; assay: Antiplasmodial activity against Plasmodium cynomolgi sporozoites infected in Rhesus monkey assessed as delay in detection of parasites in blood at 0.316 mg/kg/day, po administered for three consecutive days before infection; type: functional
[10] = system: Plasmodium berghei; assay: Antiplasmodial activity against Plasmodium berghei sporozoites infected in orally dosed mouse assessed as cure from infection 160 mg/kg/day, po administered for three consecutive days before infection measured after at day 31; type: functional, organism-based; in short: as §1
[11] = system: Plasmodium cynomolgi; assay: Antiplasmodial activity against Plasmodium cynomolgi sporozoites infected in Rhesus monkey assessed as relapse time at 10 mg/kg/day, po administered for 7 consecutive days
[12] = Plasmodium falciparum, D6, read-out: IC50
[13] = Plasmodium falciparum, TM91C235, read-out: IC50
[14] = Plasmodium falciparum, W2, read-out: IC50

SMILES	IC50 [1]	IC50 [1, 12]	IC50 [2, 13]	IC50 [3]	IC50 [3, 14]	minimal effective dose [4]	MTD at 3 days [5]	half-life [6]	half-life [7]	Time [8]	Time [9]	Activity [10]	IC50 [2]	Time [11]
CC(C)N1C(=O)C(=O)N=C1/N=C(\NCc1ccccc1)Nc1ccc(Cl)c(Cl)c1	2.36 µg/mL (≈ 5.46 µM)	2.36 µg/mL (≈ 5.46 µM)	> 5 µg/mL	1.3 µg/mL (≈ 3.01 µM)	1.3 µg/mL (≈ 3.01 µM)	> 320 mg/kg/day	≥ 320 mg/kg/day	> 1 h	> 1 h	–	–	–	–	–
COc1cc(C)c2c(Oc3cccc(C(F)(F)F)c3)c(OC)cc(NC(C)CCCN)c2n1 (centres undefined) [TAFENOQUINE]	–	–	–	–	–	–	–	–	–	10 days	2 days	–	–	–
CCON/C(=N\C1=NC(=O)C(=O)N1C(C)C)Nc1ccc(Cl)c(Cl)c1	–	> 5 µg/mL	> 5 µg/mL	–	> 5 µg/mL	160 mg/kg/day	< 40 mg/kg/day	> 1 h	> 1 h	–	–	Active	–	–
CC(C)N1C(=O)C(=O)N=C1/N=C(\NCCCCCCNC(=O)OC(C)(C)C)Nc1ccc(Cl)c(Cl)c1	–	> 5 µg/mL	> 5 µg/mL	1.46 µg/mL (≈ 2.7 µM)	1.46 µg/mL (≈ 2.7 µM)	> 160 mg/kg/day	≥ 160 mg/kg/day	0.182 h	0.208 h	–	–	–	–	–
CC(C)N1C(=O)C(=O)N=C1/N=C(\NCCCCN1CCCC1)Nc1ccc(Cl)c(Cl)c1	1.55 µg/mL (≈ 3.32 µM)	1.55 µg/mL (≈ 3.32 µM)	> 5 µg/mL	2.3 µg/mL (≈ 4.92 µM)	2.3 µg/mL (≈ 4.92 µM)	> 160 mg/kg/day	≥ 160 mg/kg/day	> 1 h	> 1 h	–	–	–	–	–
CON/C(=N\C1=NC(=O)C(=O)N1C(C)C)Nc1ccc(Cl)c(Cl)c1	–	> 5 µg/mL	> 5 µg/mL	–	> 5 µg/mL	≥ 40 mg/kg/day	< 40 mg/kg/day	> 1 h	> 1 h	–	–	Active	–	–
CC(C)N1C(=O)C(=O)N=C1/N=C(/Nc1ccc(Cl)c(Cl)c1)NC1C2CC3CC(C2)CC1C3 (centres undefined)	0.81 µg/mL (≈ 1.7 µM)	0.81 µg/mL (≈ 1.7 µM)	2.07 µg/mL (≈ 4.35 µM)	2.68 µg/mL (≈ 5.63 µM)	2.68 µg/mL (≈ 5.63 µM)	> 320 mg/kg/day	≥ 320 mg/kg/day	0.124 h	0.093 h	–	–	–	2.07 µg/mL (≈ 4.35 µM)	–
CC(C)N1C(=O)C(=O)N=C1/N=C(/Nc1ccc(Cl)c(Cl)c1)NC(C)(C)C	0.72 µg/mL (≈ 1.81 µM)	0.72 µg/mL (≈ 1.81 µM)	1.36 µg/mL (≈ 3.41 µM)	1.15 µg/mL (≈ 2.89 µM)	1.15 µg/mL (≈ 2.89 µM)	> 320 mg/kg/day	≥ 320 mg/kg/day	> 1 h	> 1 h	–	–	–	1.36 µg/mL (≈ 3.41 µM)	–
CC(C)N1C(=O)C(=O)N=C1/N=C(\NCCN(C)C)Nc1ccc(Cl)c(Cl)c1	–	> 5 µg/mL	> 5 µg/mL	–	> 5 µg/mL	> 160 mg/kg/day	≥ 160 mg/kg/day	> 1 h	> 1 h	–	–	–	–	–
CC(C)N1C(=O)C(=O)N=C1/N=C(\NCCCN(C)C)Nc1ccc(Cl)c(Cl)c1	–	> 5 µg/mL	> 5 µg/mL	–	> 5 µg/mL	> 160 mg/kg/day	≥ 160 mg/kg/day	> 1 h	> 1 h	–	–	–	–	–
CCN(CC)CCCC(C)Nc1ccnc2cc(Cl)ccc12 (centres undefined) [CHLOROQUINE]	–	–	–	–	–	–	–	–	–	–	–	–	–	11 days
